# Measurements reported in ChEMBL document CHEMBL1124098, “N-terminal requirements of small peptide anticoagulants based on hirudin54-65” (J Med Chem, 1988).
# Starred links: 1 amine or outer side, 2 acyl side, 3 side chain; linkers in the order of their positions; H or OH if unused. Non-standard residues stand in square brackets, D forms with d. Residues, ends and D or L forms follow the SMILES beside them. *: point of attachment. Hydrocinnamoyl = O=C(CCc1ccccc1)*; Phg = N[C@H](C(=O)O)c1ccccc1; Suc = O=C(CCC(=O)[*:2])[*:1]; X1 = O=C(/C=C/c1ccccc1)*; Bz = O=C(c1ccccc1)*
# Experiment: In vitro Inhibition of fibrin clot formation relative to a blank control after thrombin addition to plasma in human
# Assay type: functional, cell-free
# How it was run: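 Fasted donor human plasma collected in 0.1% EDTA (final), filter-sterilized, stored at -20 °C. Bovine thrombin (0.2 pmol) preincubated with peptide 10 min at 24 °C. Then 1:10 diluted plasma in NaCl/sodium phosphate was added. Buffer pH 7.4 with 0.1% BSA.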
row,IC50,Compound
1,> 250 µM,CC[C@H](C)[C@H](NC(=O)[C@H](CCC(=O)O)NC(=O)[C@H](CCC(=O)O)NC(=O)c1ccccc1)C(=O)N1CCC[C@H]1C(=O)N[C@@H](CCC(=O)O)C(=O)N[C@@H](CCC(=O)O)C(=O)N[C@@H](Cc1ccc(O)cc1)C(=O)N[C@@H](CC(C)C)C(N)=O (Bz-EEIPEEYL-NH2)
2,> 250 µM,CC[C@H](C)[C@H](NC(=O)[C@H](CCC(=O)O)NC(=O)[C@H](CCC(=O)O)NC(=O)[C@@H](NC(=O)[C@H](CC(=O)O)NC(=O)CN)c1ccccc1)C(=O)N1CCC[C@H]1C(=O)N[C@@H](CCC(=O)O)C(=O)N[C@@H](CCC(=O)O)C(=O)N[C@@H](Cc1ccc(O)cc1)C(=O)N[C@@H](CC(C)C)C(=O)N[C@@H](CCC(N)=O)C(=O)O (H-GD[Phg]EEIPEEYLQ-OH)
3,> 250 µM,CC[C@H](C)[C@H](NC(=O)[C@H](CCC(=O)O)NC(=O)[C@H](CCC(=O)O)NC(=O)CCc1ccccc1)C(=O)N1CCC[C@H]1C(=O)N[C@@H](CCC(=O)O)C(=O)N[C@@H](CCC(=O)O)C(=O)N[C@@H](Cc1ccc(O)cc1)C(=O)N[C@@H](CC(C)C)C(N)=O (Hydrocinnamoyl-EEIPEEYL-NH2)
4,1.7 µM,CC[C@H](C)[C@H](NC(=O)[C@H](CCC(=O)O)NC(=O)[C@H](CCC(=O)O)NC(=O)[C@H](Cc1ccccc1)NC(=O)CCC(=O)O)C(=O)N1CCC[C@H]1C(=O)N[C@@H](CCC(=O)O)C(=O)N[C@@H](CCC(=O)O)C(=O)N[C@@H](Cc1ccc(O)cc1)C(=O)N[C@@H](CC(C)C)C(=O)N[C@@H](CCC(N)=O)C(=O)O (Suc-FEEIPEEYLQ-OH)
5,> 250 µM,CC[C@H](C)[C@H](NC(=O)[C@H](CCC(=O)O)NC(=O)[C@H](CCC(=O)O)NC(=O)/C=C/c1ccccc1)C(=O)N1CCC[C@H]1C(=O)N[C@@H](CCC(=O)O)C(=O)N[C@@H](CCC(=O)O)C(=O)N[C@@H](Cc1ccc(O)cc1)C(=O)N[C@@H](CC(C)C)C(N)=O (X1-EEIPEEYL-NH2)

row,Compound,IC50
1,H-FEEIPEEYLQ-OH,34 µM
